Data set [1] deals with Epidermal growth factor receptor (Homo sapiens, UniProt P00533). The data set can be described thus: Inhibition of recombinant human wild type GST-tagged EGFR cytoplasmic domain (668 to 1210 residues) expressed in baculovirus using tyr4 peptide as substrate after 1 hr by FRET-based Z'-Lyte assay.
Data set [2] is described as follows: Cmax in Sprague-Dawley rat at 25 mg/kg administered via oral gavage measured up to 72 hrs by LC/MS analysis. In kind it is ADME, organism-based. Details: dose 25 mg/kg, route oral. The settings on record: in vivo. The method in brief:
(§1)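 Male Sprague-Dawley rats, 4–6 weeks old, acclimatised 1 week, were dosed iv at 5 mg/kg or by oral gavage at 25 mg/kg. Vehicle was 2% DMSO, 4% EtOH, 4% castor oil, 90% H2O. Blood was drawn by orbital sinus puncture from 2 min to 72 h into heparinized tubes. Plasma was assayed by LC/MS with propranolol as internal standard. Three animals per group.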

Data set [3] can be described thus: Half life in Sprague-Dawley rat at 25 mg/kg administered via oral gavage measured up to 72 hrs by LC/MS analysis. The settings on record: in vivo. The class given is ADME, organism-based. The method in brief:
as §1

The nature of data set [4]: Half life in Sprague-Dawley rat at 5 mg/kg, iv measured up to 72 hrs by LC/MS analysis. In kind it is ADME, organism-based. The settings on record: in vivo. The essentials:
as §1

The nature of data set [5]: Oral bioavailability in Sprague-Dawley rat at 25 mg/kg administered via gavage measured up to 72 hrs by LC/MS analysis. The class given is ADME, organism-based. The settings on record: in vivo. The method in brief: as §1
Data set [6] has as its target Platelet-derived growth factor receptor alpha (Homo sapiens, UniProt P16234). The data set can be described thus: Inhibition of recombinant cytoplasmic human GST-tagged PDGFRalpha expressed in baculovirus using poly (4:1 Glu, Tyr) peptide as substrate after 1 hr by ADP-Glo assay. For orientation: In ADP-Glo the light output rises with the ADP produced.
Data set [7] addresses Platelet-derived growth factor receptor beta (Homo sapiens, UniProt P09619). The data set can be described thus: Inhibition of recombinant human PDGFRbeta expressed in baculovirus using poly (4:1 Glu, Tyr) peptide as substrate after 1 hr by ADP-Glo assay.
Data set [8] addresses Fibroblast growth factor receptor 2 (Homo sapiens, UniProt P21802). The data set can be described thus: Inhibition of cytoplasmic recombinant human His-tagged FGFR2 (403 to 822 residues) expressed in baculovirus using tyr4 peptide as substrate after 1 hr by FRET-based Z'-Lyte assay.
For data set [9], the target named is Tyrosine-protein kinase ABL1 (Homo sapiens) (UniProt P00519). The data set can be described thus: Inhibition of human ABL1 (S229 to K512 residues) expressed in mammalian expression system at 100 nM by KINOMEscan assay relative to control.
Tyrosine-protein kinase ABL1 (Homo sapiens), sequence (P00519 whole entry, the tested form may be a part): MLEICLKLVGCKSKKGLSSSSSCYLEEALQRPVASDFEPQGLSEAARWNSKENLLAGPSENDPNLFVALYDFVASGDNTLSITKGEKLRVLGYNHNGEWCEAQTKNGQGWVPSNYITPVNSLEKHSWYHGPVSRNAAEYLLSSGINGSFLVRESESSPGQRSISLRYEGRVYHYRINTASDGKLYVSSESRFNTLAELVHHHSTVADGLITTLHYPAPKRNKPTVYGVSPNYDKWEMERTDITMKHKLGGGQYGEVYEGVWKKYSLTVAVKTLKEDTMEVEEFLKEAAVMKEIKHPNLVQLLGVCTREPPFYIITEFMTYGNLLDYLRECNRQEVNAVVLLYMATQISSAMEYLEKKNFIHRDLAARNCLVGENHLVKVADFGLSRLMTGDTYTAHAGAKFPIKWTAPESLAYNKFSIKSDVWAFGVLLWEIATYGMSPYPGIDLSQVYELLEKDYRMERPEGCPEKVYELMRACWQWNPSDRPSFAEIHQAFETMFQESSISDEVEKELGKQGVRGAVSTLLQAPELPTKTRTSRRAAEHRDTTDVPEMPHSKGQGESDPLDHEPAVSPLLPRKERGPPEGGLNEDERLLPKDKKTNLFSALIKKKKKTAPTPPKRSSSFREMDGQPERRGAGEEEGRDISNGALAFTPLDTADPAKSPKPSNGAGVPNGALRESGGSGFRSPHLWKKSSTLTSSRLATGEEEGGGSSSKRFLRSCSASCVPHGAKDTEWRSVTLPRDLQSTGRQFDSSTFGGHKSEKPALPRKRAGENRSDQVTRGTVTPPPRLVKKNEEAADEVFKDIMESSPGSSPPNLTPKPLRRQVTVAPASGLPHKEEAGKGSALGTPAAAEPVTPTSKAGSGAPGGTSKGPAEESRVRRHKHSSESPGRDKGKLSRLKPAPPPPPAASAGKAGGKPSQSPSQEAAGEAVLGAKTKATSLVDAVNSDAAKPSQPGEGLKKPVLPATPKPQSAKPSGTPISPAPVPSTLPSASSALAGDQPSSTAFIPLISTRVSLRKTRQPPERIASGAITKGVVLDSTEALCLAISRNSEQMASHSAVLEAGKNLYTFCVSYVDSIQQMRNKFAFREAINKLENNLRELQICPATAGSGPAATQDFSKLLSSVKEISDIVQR
In data set [10] the target is Cytoplasmic tyrosine-protein kinase BMX (Homo sapiens) (UniProt P51813). The data set can be described thus: Inhibition of recombinant human BMX (M1 to H675 residues) expressed in bacterial expression system at 100 nM by KINOMEscan assay relative to control.
Cytoplasmic tyrosine-protein kinase BMX (Homo sapiens), sequence (P51813 whole entry, the tested form may be a part): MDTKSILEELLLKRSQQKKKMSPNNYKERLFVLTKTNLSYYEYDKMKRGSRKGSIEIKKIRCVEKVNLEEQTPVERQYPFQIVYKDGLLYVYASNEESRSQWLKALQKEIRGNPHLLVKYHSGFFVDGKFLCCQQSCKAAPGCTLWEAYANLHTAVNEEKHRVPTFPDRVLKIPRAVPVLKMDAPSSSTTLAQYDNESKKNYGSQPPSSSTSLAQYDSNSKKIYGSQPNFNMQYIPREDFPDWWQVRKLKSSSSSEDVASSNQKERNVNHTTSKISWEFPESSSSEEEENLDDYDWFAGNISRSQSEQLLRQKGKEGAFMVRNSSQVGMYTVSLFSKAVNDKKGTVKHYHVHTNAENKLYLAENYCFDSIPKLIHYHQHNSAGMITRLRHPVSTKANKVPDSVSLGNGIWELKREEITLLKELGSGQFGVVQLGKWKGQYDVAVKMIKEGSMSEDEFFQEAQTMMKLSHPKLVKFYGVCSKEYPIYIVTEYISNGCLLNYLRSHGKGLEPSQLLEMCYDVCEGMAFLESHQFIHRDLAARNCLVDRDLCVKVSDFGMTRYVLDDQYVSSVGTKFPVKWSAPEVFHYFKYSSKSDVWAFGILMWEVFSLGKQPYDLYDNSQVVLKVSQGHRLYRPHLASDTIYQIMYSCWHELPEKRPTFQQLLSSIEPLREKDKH
The target in data set [11] is Proto-oncogene tyrosine-protein kinase receptor Ret (Homo sapiens) (UniProt P07949). The data set can be described thus: Inhibition of human RET (E713 to D1014 residues) expressed in bacterial expression system at 100 nM by KINOMEscan assay relative to control.
Proto-oncogene tyrosine-protein kinase receptor Ret (Homo sapiens), sequence (P07949 whole entry, the tested form may be a part): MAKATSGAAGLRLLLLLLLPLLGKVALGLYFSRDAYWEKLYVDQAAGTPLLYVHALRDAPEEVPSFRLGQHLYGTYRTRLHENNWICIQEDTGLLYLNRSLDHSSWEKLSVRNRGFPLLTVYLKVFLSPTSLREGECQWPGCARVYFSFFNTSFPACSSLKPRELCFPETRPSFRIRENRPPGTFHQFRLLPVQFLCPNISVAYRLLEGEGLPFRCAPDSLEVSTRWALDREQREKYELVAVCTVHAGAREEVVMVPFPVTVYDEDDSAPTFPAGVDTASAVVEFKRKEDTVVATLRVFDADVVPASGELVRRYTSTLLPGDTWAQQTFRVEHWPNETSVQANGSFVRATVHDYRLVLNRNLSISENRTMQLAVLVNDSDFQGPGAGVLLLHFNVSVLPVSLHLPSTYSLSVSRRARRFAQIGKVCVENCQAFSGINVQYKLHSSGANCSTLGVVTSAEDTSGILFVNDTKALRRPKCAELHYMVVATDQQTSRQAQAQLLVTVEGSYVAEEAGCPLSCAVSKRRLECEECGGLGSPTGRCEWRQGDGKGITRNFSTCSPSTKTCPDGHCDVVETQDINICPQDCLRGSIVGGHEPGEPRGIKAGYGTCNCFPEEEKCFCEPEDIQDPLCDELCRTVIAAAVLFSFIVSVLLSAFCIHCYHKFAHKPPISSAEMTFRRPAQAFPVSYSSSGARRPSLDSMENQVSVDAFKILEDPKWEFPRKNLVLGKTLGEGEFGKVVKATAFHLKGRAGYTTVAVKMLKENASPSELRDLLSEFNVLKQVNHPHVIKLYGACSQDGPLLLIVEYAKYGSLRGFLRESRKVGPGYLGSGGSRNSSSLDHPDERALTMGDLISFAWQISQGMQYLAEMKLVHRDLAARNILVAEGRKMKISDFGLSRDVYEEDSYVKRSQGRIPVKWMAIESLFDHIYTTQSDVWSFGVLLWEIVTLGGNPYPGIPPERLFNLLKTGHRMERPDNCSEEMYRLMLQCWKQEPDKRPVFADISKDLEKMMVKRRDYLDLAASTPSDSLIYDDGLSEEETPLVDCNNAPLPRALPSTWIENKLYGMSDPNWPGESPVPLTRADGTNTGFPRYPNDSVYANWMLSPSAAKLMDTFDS
The subject of data set [12] is RAW264.7. The data set can be described thus: Antimigratory activity against mouse RAW264.7 cells assessed as inhibition of human LNCaP-MDV-CM mediated macrophage migration at 0.625 uM after 24 hrs by crystal violet staining based transwell assay relative to control. The class given is functional. The note with it: RAW264.7, 24 h. The essentials: (§2)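 RAW264.7 cells, (2−4) × 10^5, were placed serum-free in the upper insert of a transwell. The lower chamber held conditioned medium from LNCaP cells grown 48 h in 10% FBS RPMI 1640 with 10 μM MDV3100 or DMSO. Compound at 0.625–5.0 μM was added to the top chamber for 24 h at 37 °C. Migrated cells were fixed in methanol, stained with 0.25% crystal violet and counted in six random fields at 200×. Three independent experiments.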

For data set [13], the system named is RAW264.7. The data set can be described thus: Antimigratory activity against mouse RAW264.7 cells assessed as inhibition of human LNCaP-MDV-CM mediated macrophage migration at 2.5 uM after 24 hrs by crystal violet staining based transwell assay relative to control. The note with it: RAW264.7, 24 h. In kind it is functional. The essentials:
as §2

For data set [14], the system named is RAW264.7. The data set can be described thus: Downregulation of VEGFA mRNA expression in mouse RAW264.7 cells after 48 hrs by qRT-PCR analysis relative to DMSO. In kind it is functional, cell-based. The essentials:
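RAW264.7 macrophages were treated 48 h with compound at 0.08, 0.4 or 2.0 μM, or DMSO vehicle. Total RNA was extracted with TRIzol and transcripts were quantified by qRT-PCR using gene-specific primers. Run three times, each in triplicate.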
A general note: Real-time PCR tracks product formation cycle by cycle.

Data set [15] relates to RAW264.7. The data set can be described thus: Inhibition of protumorigenic potential of mouse RAW264.7 cells assessed as abrogation of human LNCAP cell growth enhancement of macrophages at 0.08 uM co-cultured for 48 hrs by CCK8 assay relative to control. The class given is functional. The settings on record: RAW264.7, 48 h. The method in brief:
(§3)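 LNCaP cells, (2−4) × 10^5, were seeded in the lower transwell chamber. After 2 h, (1−2) × 10^6 RAW264.7 cells were added in a 0.4 μm insert. Compound at 0.016–2.0 μM was added to the top chamber and cells were cocultured 48 h at 37 °C. LNCaP cells were then imaged and counted by CCK8. Run three times, each in triplicate.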

Data set [16] relates to RAW264.7. The data set can be described thus: Inhibition of protumorigenic potential of mouse RAW264.7 cells assessed as abrogation of human LNCAP cell growth enhancement of macrophages at 2 uM co-cultured for 48 hrs by CCK8 assay relative to control. The class given is functional. The note with it: RAW264.7, 48 h. The essentials:
as §3
For orientation: Tetrazolium dyes change colour on reduction, which living cells bring about.

For data set [17], the species on record is Homo sapiens. The data set can be described thus: Selectivity ratio of IC50 for recombinant human wild type GST-tagged EGFR cytoplasmic domain (668 to 1210 residues) expressed in baculovirus to IC50 for recombinant human His-tagged CSF1R cytoplasmic domain (538 to 910 residues) expressed in baculovirus. The method in brief:
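Z′-Lyte FRET assay with CSF1R or EGFR and 2 μM Tyr4 peptide substrate in 1× kinase buffer. ATP was supplied as a 100 μM solution, a stock and not the final concentration. Compounds were 3-fold serially diluted in DMSO. Reaction ran 1 h at room temperature, followed by 1 h development and a stop reagent. Phospho-peptide, no-ATP and DMSO controls were included. IC50 by curve fitting; mean of at least three independent experiments.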

The species entered for data set [18] is Homo sapiens. The data set can be described thus: Selectivity ratio of IC50 for recombinant human His-tagged FLT3 (564 to 958 residues) expressed in baculovirus to IC50 for recombinant human His-tagged CSF1R cytoplasmic domain (538 to 910 residues) expressed in baculovirus.
Data set [19] has as its system RAW264.7. The data set can be described thus: Antimigratory activity against mouse RAW264.7 cells assessed as inhibition of human LNCaP-MDV-CM mediated macrophage migration after 24 hrs by crystal violet staining based transwell assay. The class given is functional, cell-based. The method in brief: as §2

The structures appear in SMILES notation. A value given as a limit tells only on which side of the number the result lay.

Broadly, the IC50 is the concentration at which inhibition is half-maximal. In general, Cmax refers to the highest concentration seen after dosing. Usually half-life stands for the time needed for the level to fall by half in the phase considered. A high value points to slow decline. As a reminder, the bioavailability is dose-corrected exposure relative to a reference, in per cent. Read a low bioavailability as little systemic uptake. Usually inhibition stands for the drop in the measured response relative to a control, in per cent.

Platelet-derived growth factor receptor alpha, sequence (P16234 whole entry): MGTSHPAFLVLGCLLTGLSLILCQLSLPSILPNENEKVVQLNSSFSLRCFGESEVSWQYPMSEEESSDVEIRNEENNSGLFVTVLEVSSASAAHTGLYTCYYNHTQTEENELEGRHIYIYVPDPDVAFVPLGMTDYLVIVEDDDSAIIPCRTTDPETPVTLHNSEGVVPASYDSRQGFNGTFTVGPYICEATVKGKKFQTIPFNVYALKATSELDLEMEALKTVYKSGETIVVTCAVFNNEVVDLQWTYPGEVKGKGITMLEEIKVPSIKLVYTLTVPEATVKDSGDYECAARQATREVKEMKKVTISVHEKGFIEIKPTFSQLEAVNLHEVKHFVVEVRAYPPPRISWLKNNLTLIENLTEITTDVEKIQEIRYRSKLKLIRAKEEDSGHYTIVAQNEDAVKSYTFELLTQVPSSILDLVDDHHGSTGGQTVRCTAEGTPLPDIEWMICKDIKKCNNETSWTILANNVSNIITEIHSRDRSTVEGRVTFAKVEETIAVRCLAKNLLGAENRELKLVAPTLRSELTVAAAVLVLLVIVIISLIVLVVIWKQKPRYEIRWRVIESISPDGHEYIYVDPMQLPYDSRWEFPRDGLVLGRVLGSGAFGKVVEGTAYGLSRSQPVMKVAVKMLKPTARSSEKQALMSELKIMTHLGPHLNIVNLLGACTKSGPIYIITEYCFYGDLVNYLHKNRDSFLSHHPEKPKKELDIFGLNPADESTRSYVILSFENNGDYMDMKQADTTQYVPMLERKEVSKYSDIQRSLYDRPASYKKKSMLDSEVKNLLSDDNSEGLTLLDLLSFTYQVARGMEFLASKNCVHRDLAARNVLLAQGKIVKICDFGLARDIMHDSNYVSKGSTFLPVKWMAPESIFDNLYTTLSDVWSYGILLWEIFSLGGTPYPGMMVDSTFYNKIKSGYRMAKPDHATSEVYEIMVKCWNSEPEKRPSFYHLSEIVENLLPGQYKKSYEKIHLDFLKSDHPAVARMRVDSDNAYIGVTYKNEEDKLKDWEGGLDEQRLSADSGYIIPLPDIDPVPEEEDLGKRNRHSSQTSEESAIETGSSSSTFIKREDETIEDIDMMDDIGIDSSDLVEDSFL
Platelet-derived growth factor receptor beta, sequence (P09619 whole entry, the tested form may be a part): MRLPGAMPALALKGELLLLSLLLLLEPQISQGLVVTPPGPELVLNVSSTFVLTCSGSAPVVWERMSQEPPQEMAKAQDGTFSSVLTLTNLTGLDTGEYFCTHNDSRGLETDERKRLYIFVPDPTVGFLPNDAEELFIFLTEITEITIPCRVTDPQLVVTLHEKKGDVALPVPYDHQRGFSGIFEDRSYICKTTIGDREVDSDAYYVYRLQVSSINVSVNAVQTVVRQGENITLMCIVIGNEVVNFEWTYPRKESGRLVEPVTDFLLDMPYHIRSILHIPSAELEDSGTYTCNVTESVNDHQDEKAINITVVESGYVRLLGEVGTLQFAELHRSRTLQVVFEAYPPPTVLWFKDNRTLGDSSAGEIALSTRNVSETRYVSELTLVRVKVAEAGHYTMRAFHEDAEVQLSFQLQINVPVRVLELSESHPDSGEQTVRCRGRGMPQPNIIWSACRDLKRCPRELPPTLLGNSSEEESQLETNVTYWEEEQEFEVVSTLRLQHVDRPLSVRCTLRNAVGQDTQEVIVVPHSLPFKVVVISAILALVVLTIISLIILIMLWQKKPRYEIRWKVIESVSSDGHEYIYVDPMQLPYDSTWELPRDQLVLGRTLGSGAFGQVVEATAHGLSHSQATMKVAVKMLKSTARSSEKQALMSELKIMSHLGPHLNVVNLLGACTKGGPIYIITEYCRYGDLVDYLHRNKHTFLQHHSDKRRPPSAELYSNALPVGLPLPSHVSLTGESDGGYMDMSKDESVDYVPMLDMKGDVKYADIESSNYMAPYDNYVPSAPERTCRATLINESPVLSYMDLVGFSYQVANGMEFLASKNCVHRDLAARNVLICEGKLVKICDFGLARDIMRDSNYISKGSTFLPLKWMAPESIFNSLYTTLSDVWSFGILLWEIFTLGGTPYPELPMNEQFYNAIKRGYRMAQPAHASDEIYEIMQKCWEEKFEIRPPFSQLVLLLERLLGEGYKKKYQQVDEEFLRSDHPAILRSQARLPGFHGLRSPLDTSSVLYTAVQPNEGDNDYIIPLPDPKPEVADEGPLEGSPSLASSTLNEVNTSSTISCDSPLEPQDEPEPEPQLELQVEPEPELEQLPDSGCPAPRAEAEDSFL

For the compound `CCC(=O)N1CC[C@H](N2C(=O)N(c3cc(OC)ccc3Cl)Cc3cnc(Nc4ccc(N5CCN(C6COC6)CC5)c(C)c4)nc32)C1`, the IC50 in data set [1] was determined as 360 nM; in data set [6], 74 nM; in data set [7] it was 106 nM; in data set [8] it was 27 nM. Also, the Cmax in data set [2] came out at 2520 ng/mL. Further, the half-life in [3] and in [4] was 1.08 h throughout. Further, in [5], the bioavailability was 44.4%. Also, the inhibition in [9] was above 90%; in data set [10], above 90%; in [11] it was above 90%; in the data set with RAW264.7 [19] it was “Dose-dependent effect”. The inhibition at 0.625 µM with RAW264.7 [12] was found to be 44.5%. Further, the inhibition at 2.5 µM in the data set with RAW264.7 [13] came out at 60.6%. Besides, in the data set with RAW264.7 [14], the Activity result is “Dose-dependent effect”. In addition, the inhibition at 0.08 µM in the data set with RAW264.7 [15] turned out to be 70%. In addition, the inhibition at 2 µM in the data set on RAW264.7 [16] came out at 94.6%. The figures for the Ratio IC50 in the data set listed under Homo sapiens [17] and in the data set filed under Homo sapiens [18] were 120 and 10 to 35, respectively.

(Values after ChEMBL document CHEMBL4033795, “Design, Synthesis, and Structure-Activity Relationship Study of 2-Oxo-3,4-dihydropyrimido[4,5- d]pyrimidines as New Colony Stimulating Factor 1 Receptor (CSF1R) Kinase Inhibitors” (J Med Chem, 2018).)
